Series [1] is described as follows: Aqueous solubility of the compound at pH 6.5. The note with it: aqueous solution.
For a further series, the system named is Plasmodium falciparum. Description: Antimalarial activity against chloroquine-resistant Plasmodium falciparum Dd2 assessed as inhibition of parasite growth incubated for 72 hrs by SYBR green I-based DNA quantification assay. To be noted: Dd2, 72 h. The series is classed as functional, organism-based.
A short description of series [2]: Octanol-water distribution coefficient, logD of the compound at pH 3 by HPLC-based analysis. The class given is physicochemical.
The nature of series [3]: Cytotoxicity against human HepG2 cells assessed as reduction in cell viability incubated for 48 hrs by MTS assay. The series is classed as toxicity, cell-based. In short, it runs like this:
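HepG2 human hepatoma cells were seeded at 2,500 cells/well in 384-well plates and incubated 24 h. Serial compound dilutions (0–40 μM range) were added, then cells were incubated a further 48 h.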
For orientation: Formazan colour is commonly taken as a measure of viable cells.

Series [4] in a line: Selectivity index, ratio of EC50 for cytotoxicity against human HepG2 cells to EC50 for antimalarial activity against chloroquine-resistant Plasmodium falciparum Dd2. The class given is toxicity, cell-based. To be noted: read-out: Ratio EC50. The essentials:
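Human HepG2 hepatoma cells were seeded at 2,500 cells/well and grown 24 h. Serial dilutions of compound (0–40 μM) were then added for another 48 h. […] SI = EC50(HepG2)/EC50(Dd2).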

The nature of series [5]: Octanol-water distribution coefficient, logD of the compound at pH 7.4 by HPLC-based analysis. The class given is physicochemical.
Series [6] is described as follows: Aqueous solubility of the compound at pH 2 by HPLC analysis. The series is classed as physicochemical. The note with it: aqueous solution. In short, it runs like this: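 Aqueous solubility was measured at pH 2.0 with an in-house HPLC assay. Values are reported as bins: ≤10 μM, 10–20 μM, 20–40 μM, 40–80 μM and ≥80 μM.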

In brackets after ≈: the same amount, converted by molar mass.

By solubility is commonly meant the dissolved amount per volume that the medium holds. Read a high solubility as a readily soluble substance. The term EC50 denotes the midpoint of the concentration-response curve. The logD is the decadic logarithm of the distribution of all forms, ionised or not, between an organic phase and buffer at a given pH. Higher therefore signals higher lipophilicity. On to `O=C1CC2(CCN(C(=O)Cc3ccc(F)c(F)c3)CC2)Oc2c1ccc1ccccc21`, for which the solubility in series [1] was not above 10 µM. The EC50 with Plasmodium falciparum was more than 2.5 µM. Also, the logD in series [2] worked out at 4; in series [5], 4.03. For the same molecule, the EC50 at 48 h in series [3] amounted to 18 µM. In addition, the selectivity ratio in series [4] was less than 3.6.

With `CCN1CCC2(CCc3ccc4ccccc4c3O2)CC1`, the solubility in series [1] and in series [6] was not above 10 µM throughout. Further, the EC50 in the series on Plasmodium falciparum was 0.55 µM. Further, the logD in series [2] is given as 2.17; in series [5], 2.88. Besides, in series [3], the EC50 at 48 h was more than 20 µM. Besides, in series [4], the selectivity ratio is more than 52.1.

For `OC1CC2(CCNCC2)Oc2c1ccc1ccccc21` (configuration not stated), the figures for the solubility in series [1] and in series [6] were not above 10 µM and 40 µM (≈ 10.8 µg/mL), respectively. The EC50 in the series on Plasmodium falciparum stood at 0.51 µM. Also, the logD in series [2] turned out to be 2.04; in series [5] it was 2.46. Also, the EC50 at 48 h in series [3] is more than 20 µM. Besides, in series [4], the selectivity ratio is more than 54.5.

As to `Fc1ccc(CCN2CCC3(CCc4ccc5ccccc5c4O3)CC2)cc1F`, in the series on Plasmodium falciparum, the EC50 was 1.91 µM. Also, the logD in series [2] was 3.29; in series [5], 4.51. The EC50 at 48 h in series [3] is more than 20 µM. Also, the selectivity ratio in series [4] was determined as 4. Besides, the concentration in solution in series [6] (solubility) was 20 µM (≈ 7.87 µg/mL).

Regarding `O=C(Cc1ccc(F)c(F)c1)N1CCC2(CC1)CC(O)c1ccc3ccccc3c1O2` (configuration not stated), the EC50 in the series on Plasmodium falciparum was more than 2.5 µM. For the same molecule, the logD in series [2] came to 2.04; in series [5], 2.46. In addition, the EC50 at 48 h in series [3] worked out at 5 µM. Also, the selectivity ratio in series [4] was less than 1.

Consider `c1ccc2c3c(ccc2c1)CCC1(CCN(CCC2CCCCC2)CC1)O3`, for which the concentration giving a half-maximal response (EC50) in the series with Plasmodium falciparum is 1.47 µM. In series [3], the EC50 at 48 h came out at 2 µM. In addition, the selectivity ratio in series [4] was 1.1. Also, the log distribution coefficient (logD) in series [5] came to 4.74. In series [6], this molecule yielded a solubility of 40 µM (≈ 14.5 µg/mL).

Turning to `O=C(CN1CCC2(CCc3ccc4ccccc4c3O2)CC1)c1ccc(F)c(F)c1`, the solubility in series [1] and in series [6] was 20 µM (≈ 8.15 µg/mL) in each case. In addition, the EC50 in the series on Plasmodium falciparum was more than 2.5 µM. The EC50 at 48 h in series [3] is more than 20 µM.

Turning to `c1ccc(CN2CCC3(CCc4ccc5ccccc5c4O3)CC2)cc1`, in the series with Plasmodium falciparum, the EC50 is more than 2.5 µM. Also, the EC50 at 48 h in series [3] is more than 20 µM. In addition, the selectivity ratio in series [4] was determined as 4.

For the molecule `OC1CC2(CCN(CCCc3ccccc3)CC2)Oc2c1ccc1ccccc21` (configuration not stated), in the series on Plasmodium falciparum, the EC50 came to 0.65 µM. Also, the EC50 at 48 h in series [3] was determined as 1 µM. The selectivity ratio in series [4] amounted to 2.

Regarding `CCN1CCC[C@]2(CC(O)c3ccc4ccccc4c3O2)C1` (some centres not stated), in the series on Plasmodium falciparum, the EC50 was more than 2.5 µM. The EC50 at 48 h in series [3] was more than 20 µM. The selectivity ratio in series [4] is more than 7.6.

For the molecule `c1ccc(CCCN2CCC3(CCc4ccc5ccccc5c4O3)CC2)cc1`, the EC50 in the series on Plasmodium falciparum was determined as 1.41 µM. Besides, the EC50 at 48 h in series [3] was more than 20 µM. Moreover, in series [4], the selectivity ratio was more than 45.6.

`OC1C[C@@]2(CCCN(CCc3ccc(F)c(F)c3)C2)Oc2c1ccc1ccccc21` (some centres not stated): in the series with Plasmodium falciparum, the EC50 came out at 0.61 µM. The EC50 at 48 h in series [3] is more than 20 µM. Besides, the selectivity ratio in series [4] is more than 34.5.

Take `CCN1CCC2(C=Cc3ccc4ccccc4c3O2)CC1`: the EC50 with Plasmodium falciparum is 1.14 µM. Further, the EC50 at 48 h in series [3] is 12 µM. Further, the selectivity ratio in series [4] amounted to 9.7.

For `O=C(Cc1ccc(F)c(F)c1)N1CCC2(CCc3ccc4ccccc4c3O2)CC1`, in the series on Plasmodium falciparum, the EC50 was more than 2.5 µM. The logD in series [2] amounted to 4.02; in series [5], 4.04. In addition, the EC50 at 48 h in series [3] turned out to be 5 µM. Also, the selectivity ratio in series [4] is less than 1.

In the case of `O[C@H](CN1CCC2(CC1)C[C@H](O)c1ccc3ccccc3c1O2)c1ccc(F)c(F)c1`, in the series on Plasmodium falciparum, the concentration for a half-maximal effect (EC50) came to 1.79 µM. The EC50 at 48 h in series [3] is more than 20 µM. The selectivity ratio in series [4] came to 11.

Turning to `O[C@@H]1CC2(CCN(C[C@H](O)c3ccc(F)c(F)c3)CC2)Oc2c1ccc1ccccc21`, the EC50 in the series on Plasmodium falciparum was determined as 1.06 µM. Further, the EC50 at 48 h in series [3] is 17 µM. Also, the selectivity ratio in series [4] came to 16.

As for `C1=CC2(CCNCC2)Oc2c1ccc1ccccc21`, the EC50 in the series with Plasmodium falciparum amounted to 0.49 µM. In series [3], the EC50 at 48 h was more than 20 µM. For the same molecule, the selectivity ratio in series [4] was more than 45.6.
